# From PubChem BioAssay
# Pf Dd2 growth: P. falciparum Dd2 growth inhibition. SYBR Green, 72 h; hits give low values. activity change, % at 10 µM. actives 2.3% (n = 94,000). AID 1159554; in the data active = activity change below about -80%; inconclusive = no clear call, values can overlap the other calls
# T cruzi growth-1: inhibitors of T. cruzi proliferation | T. cruzi beta-gal in NIH3T3, GalScreen luminescence, 90 h | inhibition, % at 8.34 µM | actives 5.9% (n = 77,000);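 active = mean inhibition above about 93%, with at least 55% of replicates each passing it, limit read from the data, passing the limit was not always enough; inconclusive = only one of those two conditions holds; inactive = neither condition holds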
# KDM4C inh: KDM4C (human) demethylase inhibition; Q9H3R0; GST-KDM4C 2-372, H3K9me3 peptide, LANCE TR-FRET; inhibition, % at 12.5 µM; actives 0.15% (n = 96,000);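 active = mean replicate inhibition above about 25%, with at least 55% of replicates also reaching it, limit read from the data, passing the limit was not always enough; inconclusive = only one of those two conditions met; inactive = neither condition met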
#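 material = GST-tagged GASC-1 (JMJD2C) catalytic fragment, aa 2-372 | amount = enzyme final amount 10 nM | medium = HEPES buffer, pH 7.5, plus ascorbate | also added = H3K9me3 peptide substrate, Fe(II), 2-oxoglutarate | dosing = single dose | times = 30 min demethylation and 1 h detection at room temperature | detection = LANCE TR-FRET | read-out basis = Fall in 671/618 emission ratio as inhibition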
# IDH1 R132H inh: IDH1 R132H (human) inhibition. O75874. IDH1 R132H reductase, diaphorase/resazurin fluorescence, 60 min. inhibition, % at 10 µM. actives 0.18% (n = 70,000). AID 624101; in the data active = inhibition above about 34%; inconclusive = no clear call, values can overlap the other calls; inactive = below about 11%;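 also: 0% = DMSO and 100% = no enzyme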
# Target sequence (O75874 whole entry R132H): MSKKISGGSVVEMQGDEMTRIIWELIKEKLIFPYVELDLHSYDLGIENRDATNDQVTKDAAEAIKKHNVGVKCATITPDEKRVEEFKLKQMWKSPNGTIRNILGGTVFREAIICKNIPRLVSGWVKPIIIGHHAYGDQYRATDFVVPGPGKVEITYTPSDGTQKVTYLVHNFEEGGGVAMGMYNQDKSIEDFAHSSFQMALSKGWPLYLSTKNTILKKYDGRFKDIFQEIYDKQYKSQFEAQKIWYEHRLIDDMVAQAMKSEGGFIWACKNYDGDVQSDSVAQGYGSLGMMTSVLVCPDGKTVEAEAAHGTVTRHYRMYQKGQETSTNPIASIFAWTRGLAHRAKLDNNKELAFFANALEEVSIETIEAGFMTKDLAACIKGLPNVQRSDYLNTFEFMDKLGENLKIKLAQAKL
# T cruzi growth-2: inhibitors of T. cruzi proliferation. T. cruzi beta-gal in NIH3T3, GalScreen luminescence, 90 h. shares compounds with T cruzi growth-1. inhibition, % at 8.35 µM. actives 72% (n = 5,600);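 active = mean replicate inhibition above about 95% and at least 55% of replicates individually reaching it, limit read from the data; inconclusive = only one of the two criteria is met; inactive = neither criterion is met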
# T cruzi growth-3: Trypanosoma cruzi proliferation inhibition | actives 21% (n = 5,600) | shares compounds with T cruzi growth-1 | inhibition, % at 2.09 µM | T. cruzi beta-gal in NIH3T3, GalScreen luminescence, 90 h | AID 651740;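 active = mean inhibition above about 95%, with at least 55% of replicates also reaching it, limit read from the data; inconclusive = meets just one of the two conditions; inactive = meets neither condition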;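 also: plate controls were neutral control median for no effect and positive control median for full effect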
# NIH3T3 tox: NIH/3T3 (mouse) viability loss | shares compounds with T cruzi growth-1 | NIH/3T3 viability, CellTiter-Glo ATP luminescence, 90 h | cytotoxicity (signal decrease), % at 8.35 µM | actives 14% (n = 5,600) | AID 651742;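 active = mean signal decrease across replicates above about 35% based on untreated-well scatter, with enough replicates individually passing, limit read from the data; inconclusive = no rule stated though some were filed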;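 also: 0% = median of neutral control wells and 100% = median of positive control wells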
# 3T3 cytotox 2: kills mouse NIH/3T3 fibroblasts | shares compounds with T cruzi growth-1 | inhibition, % at 24.9 µM | AID 651744 | actives 56% (n = 5,600) | NIH/3T3 viability, CellTiter-Glo ATP luminescence, 90 h;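 active = mean loss of cell viability signal at or above a set limit, and enough replicates individually reaching it; inconclusive = meets only the mean limit or only the replicate share; inactive = meets neither condition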;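 also: 0% = median of neutral control wells and 100% = median of positive control wells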
# The depositor's hits bear a star; ? = inconclusive; . = no result shown. An excerpt weighted towards active compounds, which were near 5.8% of everything screened.
SMILES,Pf Dd2 growth,T cruzi growth-1,KDM4C inh,IDH1 R132H inh,T cruzi growth-2,T cruzi growth-3,NIH3T3 tox,3T3 cytotox 2
COc1ccc(NC(=O)N(C)C[C@@H]2Oc3ncc(/C=C/c4ccccc4)cc3C(=O)N([C@H](C)CO)C[C@@H]2C)cc1,-57,?,2,2,.,.,.,.
O=S(=O)(c1ccccc1F)N1CCCCN2[C@H](CO)[C@@H](c3ccc(-c4cccnc4)cc3)[C@@H]2C1,31,94,1,.,.,.,.,.
COc1ccc(NC(=O)Nc2ccc3c(c2)C(=O)N([C@H](C)CO)C[C@H](C)[C@H](CN(C)S(=O)(=O)c2ccc(OC)cc2)OCCCC[C@H](C)O3)cc1,-45,?,1,.,104*,51,3,14
OC[C@H]1[C@H](c2ccc(-c3ccccc3F)cc2)[C@@H]2CN(Cc3cncnc3)CCCCN12,-24,108*,-1,.,108*,87,4,36*
C[C@H](CO)N1C[C@H](C)[C@H](CN(C)Cc2ccncc2)Oc2ncc(/C=C/c3ccccc3)cc2C1=O,-14,61,0,0,.,.,.,.
COc1ccc(-c2cnc3c(c2)C(=O)N([C@@H](C)CO)C[C@H](C)[C@H](CN(C)C(=O)CN(C)C)O3)cc1,26,49,-1,0,.,.,.,.
Cc1occc1-c1nnc(SCC(=O)Nc2ccccc2[N+](=O)[O-])n1-c1ccccc1,.,.,.,0,.,.,.,.
COc1ccc(-c2nnn(CC(=O)Nc3ccc(OC)cc3OC)n2)cc1,.,.,.,9,.,.,.,.
C[C@@H]1CN([C@H](C)CO)C(=O)Cc2cc(NC(=O)Nc3ccc4c(c3)OCO4)ccc2O[C@H]1CN(C)Cc1ccc(Oc2ccccc2)cc1,9,?,11,-1,113*,69,29,31*
C[C@@H]1CN([C@@H](C)CO)S(=O)(=O)c2ccc(-c3ccccc3)cc2O[C@@H]1CN(C)Cc1cccc(F)c1,-69,123*,2,.,92,112*,14,107*
C[C@@H]1CCCCO[C@@H](CN(C)C(=O)Nc2ccc(C(F)(F)F)cc2)[C@H](C)CN([C@H](C)CO)C(=O)c2cc(NC(=O)Nc3cccc4ccccc34)ccc2O1,-79,100*,-1,0,107*,102*,-6,5
CC(C)C#Cc1ccc([C@@H]2[C@@H](CO)N3CCCCN(C(=O)Nc4ccccc4)C[C@@H]23)cc1,19,106*,2,.,112*,86,18,105*
COc1ccc(S(=O)(=O)Nc2ccc3c(c2)C(=O)N([C@H](C)CO)C[C@H](C)[C@@H](CN(C)S(=O)(=O)c2cccs2)OCCCC[C@H](C)O3)cc1,-38,42,11,.,.,.,.,.
COc1ccc(S(=O)(=O)Nc2ccc3c(c2)C(=O)N([C@H](C)CO)C[C@@H](C)[C@H](CN(C)S(=O)(=O)c2ccc(OC)cc2)OCCCC[C@H](C)O3)cc1,-74,100*,0,0,107*,62,18,5
CN1c2ccc(-c3cccc(C#N)c3)cc2[C@H]2[C@H](CCN2C(=O)Cc2ccccn2)[C@H]1CO,-38,102*,2,.,107*,61,6,16
O=C(Nc1ccccc1F)N1CCCCN2[C@H](CO)[C@H](c3ccc(/C=C/c4ccccc4)cc3)[C@@H]2C1,-3,116*,0,.,96*,113*,45*,58*
Cc1nn(C(=O)Cn2cc([N+](=O)[O-])cn2)c(C)c1Br,.,.,.,0,.,.,.,.
CCCN(C)C[C@H]1Oc2cc(C#Cc3cccc(F)c3)ccc2S(=O)(=O)N([C@H](C)CO)C[C@@H]1C,.,110*,0,1,112*,56,1,104*
C[C@@H]1CN([C@H](C)CO)C(=O)c2cc(NC(=O)Cc3ccccc3)ccc2O[C@@H](C)CCCCO[C@@H]1CN(C)Cc1ccc2c(c1)OCO2,-72,100*,1,.,105*,37,25,102*
O=C(c1cccc(F)c1)N1CCCCN2[C@H](CO)[C@H](c3ccc(/C=C/c4ccccc4)cc3)[C@@H]2C1,-73,114*,0,.,100*,110*,34,99*
C[C@@H]1CN([C@H](C)CO)C(=O)c2cc(NC(=O)Nc3ccccc3)ccc2O[C@@H]1CN(C)Cc1ccc(C(F)(F)F)cc1,0,29,-1,0,.,.,.,.
COc1cccc(NC(=O)N2[C@H](CO)[C@@H](c3ccccc3)[C@H]2CNCC(C)C)c1,-77,72,-3,.,.,.,.,.
CCCN1[C@H](C(=O)N[C@@H](C)c2ccccc2)[C@@H](CO)[C@@H]2Cn3c(ccc(-c4ccccc4)c3=O)[C@@H]21,-1,?,8,.,104*,53,2,52*
C[C@H]1CN([C@@H](C)CO)S(=O)(=O)c2ccc(C#CCN(C)C)cc2O[C@H]1CN(C)C(=O)CC1CC1,3,?,7,0,100*,78,2,9
COc1ccc(NC(=O)N2CCCCN3[C@H](CO)[C@H](c4ccc(C#Cc5ccccc5)cc4)[C@H]3C2)cc1,-48,62,.,.,.,.,.,.
SMILES,Pf Dd2 growth,T cruzi growth-1,KDM4C inh,IDH1 R132H inh,T cruzi growth-2,T cruzi growth-3,NIH3T3 tox,3T3 cytotox 2
C[C@@H]1CCCCO[C@@H](CN(C)CC2CCCCC2)[C@H](C)CN([C@H](C)CO)C(=O)c2cc(NC(=O)NC3CCCCC3)ccc2O1,-73,106*,-1,0,104*,84,3,107*
C[C@H](CO)N1C[C@H](C)[C@@H](CN(C)Cc2ccc(Cl)c(Cl)c2)Oc2c(NC(=O)Nc3ccc(C(F)(F)F)cc3)cccc2C1=O,-18,?,-1,1,31,-22,7,5
CCCC#Cc1ccc2c(c1)O[C@H](CN(C)Cc1ccc3c(c1)OCO3)[C@@H](C)CN([C@H](C)CO)S2(=O)=O,.,101*,-1,0,98*,92,26,106*
COc1ccccc1C#Cc1cnc2c(c1)C(=O)N([C@@H](C)CO)C[C@@H](C)[C@@H](CN(C)C)O2,-18,-2,-1,0,.,.,.,.
C[C@H]1CN([C@@H](C)CO)C(=O)c2cccc(NC(=O)c3nc4ccccc4s3)c2O[C@H]1CN(C)Cc1ccccc1,-22,77,1,.,.,.,.,.
C[C@@H]1CN([C@@H](C)CO)S(=O)(=O)c2ccc(-c3cccc(F)c3)cc2O[C@H]1CN(C)C(=O)Nc1cc(F)ccc1F,-44,115*,8,3,101*,63,51*,57*
CCC(C)Nc1nc(OC)nc(Oc2ccc(=O)[nH]n2)n1 (centres undefined),.,.,.,1,.,.,.,.
COc1ccc(NC(=O)Nc2ccc3c(c2)C(=O)N([C@H](C)CO)C[C@@H](C)[C@@H](CN(C)S(=O)(=O)c2ccc(OC)cc2)O3)cc1,24,16,3,-1,.,.,.,.
C[C@@H]1CN([C@@H](C)CO)S(=O)(=O)c2ccc(-c3ccncc3)cc2O[C@@H]1CN(C)C(=O)Nc1ccc(C(F)(F)F)cc1,-9,?,-5,1,108*,85,23,67*
C[C@H]1CN([C@@H](C)CO)C(=O)c2cc(NC(=O)Nc3ccc4c(c3)OCO4)ccc2O[C@H]1CN(C)Cc1ccc(C(=O)Nc2ccccc2N)cc1,-3,98*,1,.,85,79,2,10
